Measurements from ChEMBL document CHEMBL4190349, “Synthesis and 2D-QSAR studies of neolignan-based diaryl-tetrahydrofuran and -furan analogues with remarkable activity against Trypanosoma cruzi and assessment of the trypanothione reductase activity” (Eur J Med Chem, 2017).
Active and inactive are the calls of the source. No cut-off for these calls is given here.

What was measured:
[1] = Cytotoxicity in C57BL/6 mouse spleen cells assessed as reduction in cell viability up to 250 uM incubated for 24 hrs by propidium iodide staining based flow cytometry
Outline: (§1)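 Spleen cells from C57BL/6 mice, after red-cell lysis with Tris–NH4Cl, in RPMI with 5% FBS, seeded at 6.5×10^6/mL. Exposed 24 h at 37°C to 250 to 1.50 µM. Stained with 10 µg/mL propidium iodide and read by flow cytometry. 1% Tween 20 was the death control. Run in triplicate.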

Trypanosoma cruzi [2] = experiment: Antitrypanosomal activity against Trypanosoma cruzi Tulahuen trypomastigotes expressing beta-galactosidase gene incubated for 4 days by beta-galactosidase mediated CPRG substrate hydrolysis assay; type: functional, organism-based; conditions: 96 h
Outline: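 Tulahuen lacZ (β-galactosidase-expressing) cell-derived trypomastigotes, 5×10^5 per well, exposed 4 days at 37°C to serial concentrations 500 to 3.75 µM. Then PBS with 0.5% Triton X-100 and 100 µM CPRG was added, followed by 4 h at 37°C. Absorbance at 570 nm reflects viability. Run in duplicate. EC50 comes from dose-response curves.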

Trypanosoma cruzi [3] = experiment: Growth inhibition of Trypanosoma cruzi amastigotes at 20 ug/ml; type: functional; conditions: read-out: GI
Trypanosoma cruzi [4] = experiment: Antitrypanosomal activity against Trypanosoma cruzi Tulahuen amastigotes expressing beta-galactosidase gene infected in LLC-MK2 cells incubated for 4 days after 4 hrs post infection by beta-galactosidase mediated CPRG substrate hydrolysis assay; type: functional, organism-based; conditions: in the assay text read “24 hrs post infection” for “4 hrs post infection”
Outline: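 LLC-MK2 cells in phenol-red-free RPMI 1640 with 5% FBS, seeded at 2×10^4 cells/mL for 24 h. Infected with Tulahuen lacZ trypomastigotes (3:1 parasite:cell) at 37°C and washed at 4 h. Compounds (500 to 0.24 µM) added 24 h post-infection for 4 days at 37°C. After washing, Triton X-100/100 µM CPRG lysis, 4 h at 37°C, A570. Untreated infected wells were controls.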

Trypanosoma cruzi [5] = experiment: Antitrypanosomal activity against Trypanosoma cruzi Y trypomastigotes; type: functional, organism-based
Outline: (§2)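 Y strain trypomastigotes plated at 1×10^6 parasites/mL and exposed to serial concentrations of 500 to 3.75 µM. After 24 h, parasites were removed and counted in a Neubauer chamber. EC50 comes from dose-response curves.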

Trypanothione reductase = Trypanothione reductase (Trypanosoma cruzi, UniProt P28593); experiment: (§3) Inhibition of Trypanosoma cruzi trypanothione reductase expressed in Escherichia coli BL21 (DE3) pre-incubated for 30 mins using TS2 substrate in presence of NADPH by colorimetric microplate assay
Trypanothione reductase, sequence (P28593 whole entry): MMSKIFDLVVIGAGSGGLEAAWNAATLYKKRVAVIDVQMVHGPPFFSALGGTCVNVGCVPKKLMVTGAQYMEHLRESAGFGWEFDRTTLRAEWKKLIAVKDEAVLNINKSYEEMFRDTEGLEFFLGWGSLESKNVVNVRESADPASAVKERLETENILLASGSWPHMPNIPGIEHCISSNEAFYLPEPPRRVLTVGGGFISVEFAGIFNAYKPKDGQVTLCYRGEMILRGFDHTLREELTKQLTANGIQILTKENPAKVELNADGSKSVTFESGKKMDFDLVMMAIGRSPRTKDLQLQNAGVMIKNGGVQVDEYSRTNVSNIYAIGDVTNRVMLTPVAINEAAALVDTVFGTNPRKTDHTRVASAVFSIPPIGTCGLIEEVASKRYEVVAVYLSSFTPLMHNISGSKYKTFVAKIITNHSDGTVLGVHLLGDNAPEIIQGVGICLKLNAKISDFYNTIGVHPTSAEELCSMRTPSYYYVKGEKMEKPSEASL
Outline: (§4)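 Recombinant T. cruzi TR expressed in E. coli BL21DE3 and affinity-purified. Assay: TcTR 5 m-unit, 40 mM HEPES pH 7.5, 0.15 mM NADPH, 1 mM EDTA, 1 µM TS2, compounds in DMSO (final 1% DMSO control). Pre-incubated 30 min at 27°C, then DTNB added, and A412 read every 5 min for 30 min.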

Trypanosoma cruzi [6] = experiment: Antitrypanosomal activity against Trypanosoma cruzi Y trypomastigotes assessed as induction of parasite lysis; type: functional, organism-based; outline: as §2
[7] = Cytotoxicity in C57BL/6 mouse spleen cells assessed as reduction in cell viability incubated for 24 hrs by propidium iodide staining based flow cytometry; outline: as §1
[8] = Selectivity index, ratio of CC50 for cytotoxicity in C57BL/6 spleen cells to EC50 for Antitrypanosomal activity against Trypanosoma cruzi Tulahuen trypomastigotes; type: toxicity, cell-based; conditions: C57BL/6, mouse, read-out: Ratio CC50/EC50
Trypanosoma cruzi [9] = experiment: Antitrypanosomal activity against Trypanosoma cruzi; type: functional, organism-based
[10] = target: Trypanothione reductase (Trypanosoma cruzi) (UniProt P28593); experiment: as §3; outline: as §4
Trypanothione reductase (Trypanosoma cruzi), sequence (P28593 whole entry, looked up): as the sequence (P28593 whole entry) above

Compound	Activity [1]	EC50 (Trypanosoma cruzi [2]) [µM]	IC50 (Trypanosoma cruzi [2]) [µM]	other results
COc1ccc(C(=O)CCC(=O)c2ccccc2)cc1	Non-Toxic	15.9	15.9	
COc1ccc(-c2ccc(-c3ccc(OC)c(OC)c3)o2)cc1OC				inhibition of growth at 20 µg/mL (Trypanosoma cruzi [3]): 65%
c1ccc(C2CCC(c3ccccc3)O2)cc1 (stereo unspecified)	Non-Toxic	37.3	37.3	
COc1cccc(C(=O)CCC(=O)c2ccccc2)c1	Non-Toxic	18.3	18.3	
COc1ccc(-c2ccc(-c3ccccc3)o2)c(OC)c1	Non-Toxic	1.12	1.12	EC50 (Trypanosoma cruzi [4]): 19 µM; EC50 (Trypanosoma cruzi [5]): 35.9 µM; IC50 (Trypanothione reductase): 17.7 µM
COc1cc(OC)cc(C(=O)CCC(=O)c2ccccc2)c1	Non-Toxic	1.69	1.69	EC50 (Trypanosoma cruzi [5]): 15.9 µM
O=C(Cn1ccnc1[N+](=O)[O-])NCc1ccccc1 [BENZNIDAZOLE]		1.65		EC50 (Trypanosoma cruzi [5]): 0.04 µM
COc1ccc(C2CCC(c3ccccc3)O2)c(OC)c1 (stereo unspecified)	Non-Toxic	0.75	0.75	EC50 (Trypanosoma cruzi [4]): 19.8 µM; EC50 (Trypanosoma cruzi [5]): 1.05 µM
COc1ccc(C(O)C#CC(O)c2ccccc2)cc1OC (stereo unspecified)	Non-Toxic	8.98	8.97	
COc1cccc(-c2ccc(-c3ccccc3)o2)c1	Non-Toxic	3.34	3.34	EC50 (Trypanosoma cruzi [4]): 126 µM; EC50 (Trypanosoma cruzi [5]): 34.2 µM; IC50 (Trypanothione reductase): 8.9 µM
COc1cc([C@@H]2O[C@@H](c3cc(OC)c(OC)c(OC)c3)[C@H](C)[C@H]2C)cc(OC)c1OC [GRANDISIN]		28.6		EC50 (Trypanosoma cruzi [6]): 3.7 µM
COc1cc(C(=O)CCC(=O)c2ccccc2)cc(OC)c1OC	Non-Toxic	36.9	36.9	
COc1ccc(C(O)CCC(O)c2ccccc2)cc1OC (stereo unspecified)	Non-Toxic	83.1	83.2	
COc1cc(C(O)C#CC(O)c2ccccc2)cc(OC)c1OC (stereo unspecified)	Non-Toxic	4.88	4.88	EC50 (Trypanosoma cruzi [5]): 97.1 µM
COc1cccc(C(O)CCC(O)c2ccccc2)c1 (stereo unspecified)	Non-Toxic	193	193	
COc1ccc(C(O)CCC(O)c2ccccc2)c(OC)c1 (stereo unspecified)		19.9	19.9	CC50 at 24 h [7]: 236 µM; selectivity ratio [8]: 11.9
COc1cc([C@@H]2O[C@@H](c3cc(OC)c(OCc4ccccc4)c(OC)c3)C(CO)=C2C)cc(OC)c1OC				EC50 (Trypanosoma cruzi [9]): 1.5 µM
COc1ccc(C(=O)CCC(=O)c2ccccc2)cc1OC	Non-Toxic	36	36	
NS(=O)(=O)c1ccc(-c2ccco2)cc1				inhibition of growth at 20 µg/mL (Trypanosoma cruzi [3]): 70%
COc1ccc(-c2ccc(-c3ccccc3)o2)cc1	Non-Toxic	4.75	4.75	EC50 (Trypanosoma cruzi [4]): 127 µM; EC50 (Trypanosoma cruzi [5]): 19.2 µM; IC50 (Trypanothione reductase): 7.4 µM
COc1cc(OC)cc(C(O)CCC(O)c2ccccc2)c1 (stereo unspecified)	Non-Toxic	67.6	67.6	

Compound	Activity [1]	EC50 (Trypanosoma cruzi [2]) [µM]	IC50 (Trypanosoma cruzi [2]) [µM]	other results
COc1ccc([C@H]2O[C@@H](c3ccc(OC)c(OC)c3)[C@H](C)[C@H]2C)cc1OC [VERAGUENSIN]		2.67		EC50 (Trypanosoma cruzi [6]): 2.3 µM
OC(CCC(O)c1ccccc1)c1ccccc1 (stereo unspecified)		33.2	33.2	CC50 at 24 h [7]: 166 µM; selectivity ratio [8]: 5
COc1cccc(C(O)C#CC(O)c2ccccc2)c1 (stereo unspecified)	Non-Toxic	39.1	39.1	
O=C(CCC(=O)c1ccccc1)c1ccccc1		199	199	CC50 at 24 h [7]: 220 µM; selectivity ratio [8]: 1.1
COc1cc(C(O)CCC(O)c2ccccc2)cc(OC)c1OC (stereo unspecified)		77.5	77.4	CC50 at 24 h [7]: 115 µM; selectivity ratio [8]: 1.5
COc1ccc(C2CCC(c3ccccc3)O2)cc1OC (stereo unspecified)	Non-Toxic	24.6	24.6	
COc1ccc(C2CCC(c3ccccc3)O2)cc1 (stereo unspecified)	Non-Toxic	9.07	9.08	
COc1ccc(C(O)C#CC(O)c2ccccc2)c(OC)c1 (stereo unspecified)	Non-Toxic	37.9	37.8	
COc1ccc(-c2ccc(-c3ccccc3)o2)cc1OC	Non-Toxic	1.34	1.34	EC50 (Trypanosoma cruzi [4]): 126 µM; EC50 (Trypanosoma cruzi [5]): 32.6 µM; IC50 (Trypanothione reductase): 19.2 µM
COc1cccc(C2CCC(c3ccccc3)O2)c1 (stereo unspecified)	Non-Toxic	2.29	2.29	EC50 (Trypanosoma cruzi [4]): 126 µM; EC50 (Trypanosoma cruzi [5]): 34.2 µM
COc1cc(OC)cc(C(O)C#CC(O)c2ccccc2)c1 (stereo unspecified)		4.98	4.98	CC50 at 24 h [7]: 78.6 µM; selectivity ratio [8]: 15.8
COc1ccc(C(O)CCC(O)c2ccccc2)cc1 (stereo unspecified)	Non-Toxic	68.1	68.1	
c1ccc(-c2ccc(-c3ccccc3)o2)cc1		21	21	CC50 at 24 h [7]: 194 µM; selectivity ratio [8]: 9.2
COc1cc(OC)cc(-c2ccc(-c3ccccc3)o2)c1	Non-Toxic	0.01		EC50 (Trypanosoma cruzi [4]): 133 µM; EC50 (Trypanosoma cruzi [5]): 4.08 µM; inhibition [10]: inactive
COc1ccc(C(O)C#CC(O)c2ccccc2)cc1 (stereo unspecified)	Non-Toxic	14	14	
COc1cc(-c2ccc(-c3ccccc3)o2)cc(OC)c1OC	Non-Toxic	29.1	29.1	
OC(C#CC(O)c1ccccc1)c1ccccc1 (stereo unspecified)	Non-Toxic	18.7	18.7	
COc1cc(C2CCC(c3ccccc3)O2)cc(OC)c1OC (stereo unspecified)	Non-Toxic	26.2	26.2	
COc1cc(OC)cc(C2CCC(c3ccccc3)O2)c1 (stereo unspecified)	Non-Toxic	12.1	12.1	
COc1ccc(C(=O)CCC(=O)c2ccccc2)c(OC)c1	Non-Toxic	7.79	7.8	EC50 (Trypanosoma cruzi [5]): 1.76 µM
